Test results: ChEMBL document CHEMBL1126811, “Fluorinated and iodinated dopamine agents: D2 imaging agents for PET and SPECT” (J Med Chem, 1993)
pKd: −log10 of the molar value.

Tests used:
[1] = system: Rattus norvegicus; test: Uptake of radioligand [125I]FIDA1 by striatum in rat after 120 minutes after an intravenous injection is given (average of 3 rats); assay type: ADME, organism-based; settings: in vivo, 2 h
Method in brief: (§1)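 Male Sprague–Dawley rats (225–300 g) under ether anesthesia received radioiodinated tracer (8–10 μCi in 0.2 mL saline) into the femoral vein. They were killed by cardiac excision at set times. Cortex, striatum, hippocampus and cerebellum were dissected, weighed and gamma-counted. Results are % dose/gram against diluted injected dose.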

[2] = system: Rattus norvegicus; test: Biodistribution of radioligand [125I]FIDA1 in muscle of rat after 2 minutes after an intravenous injection is given (average of 3 rats); assay type: ADME, organism-based, Muscle tissue; settings: in vivo
Method in brief: (§2)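 Male Sprague–Dawley rats (225–300 g) were given 0.2 mL saline containing the radioiodinated ligand (8–10 μCi) into the femoral vein under ether anesthesia. They were killed at set times by cardiac excision. Organs were weighed and γ-counted against diluted aliquots of the injected dose and expressed as % dose/organ. Blood and muscle were taken as 7% and 40% of body weight. Three rats were used per point.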

[3] = system: Rattus norvegicus; test: Uptake of radioligand [125I]FIDA1 by cortex in rat after 2 minutes after an intravenous injection is given (average of 3 rats); assay type: ADME, organism-based; settings: in vivo; method in brief: as §1
[4] = system: Rattus norvegicus; test: Biodistribution of radioligand [125I]FIDA1 in blood of rat after 30 minutes after an intravenous injection is given (average of 3 rats); assay type: ADME, organism-based; settings: in vivo, 0.5 h; method in brief: as §2
[5] = system: Rattus norvegicus; test: Biodistribution of radioligand [125I]FIDA1 in lung of rat after 60 minutes after an intravenous injection is given (average of 3 rats); assay type: ADME, organism-based; settings: in vivo, 1 h; method in brief: as §2
[6] = system: Rattus norvegicus; test: Biodistribution of radioligand [125I]FIDA1 in kidney of rat after 60 minutes after an intravenous injection is given (average of 3 rats); assay type: ADME, organism-based; settings: in vivo, 1 h; method in brief: as §2
[7] = system: Rattus norvegicus; test: Biodistribution of radioligand [125I]FIDA1 in muscle of rat after 60 minutes after an intravenous injection is given (average of 3 rats); assay type: ADME, organism-based, Muscle tissue; settings: in vivo, 1 h; method in brief: as §2
[8] = system: Rattus norvegicus; test: Biodistribution of radioligand [125I]FIDA1 in spleen of rat after 120 minutes after an intravenous injection is given (average of 3 rats); assay type: ADME, organism-based; settings: in vivo, 2 h; method in brief: as §2
[9] = system: Rattus norvegicus; test: Biodistribution of radioligand [125I]FIDA1 in thyroid of rat after 2 minutes after an intravenous injection is given (average of 3 rats); assay type: ADME, organism-based, Thyroid gland; settings: in vivo; method in brief: as §2
[10] = system: Rattus norvegicus; test: Uptake of radioligand [125I]FIDA1 by cortex in rat after 60 minutes after an intravenous injection is given (average of 3 rats); assay type: ADME, organism-based; settings: in vivo, 1 h; method in brief: as §1
[11] = system: Rattus norvegicus; test: Biodistribution of radioligand [125I]FIDA1 in liver of rat after 120 minutes after an intravenous injection is given (average of 3 rats); assay type: ADME, organism-based; settings: in vivo, 2 h; method in brief: as §2
[12] = system: Rattus norvegicus; test: Biodistribution of radioligand [125I]FIDA1 in thyroid of rat after 120 minutes after an intravenous injection is given (average of 3 rats); assay type: ADME, organism-based, Thyroid gland; settings: in vivo, 2 h; method in brief: as §2
[13] = system: Rattus norvegicus; test: Biodistribution of radioligand [125I]FIDA1 in brain of rat after 60 minutes after an intravenous injection is given (average of 3 rats); assay type: ADME, organism-based; settings: in vivo, 1 h; method in brief: as §2
[14] = system: Rattus norvegicus; test: Biodistribution of radioligand [125I]FIDA1 in spleen of rat after 60 minutes after an intravenous injection is given (average of 3 rats); assay type: ADME, organism-based; settings: in vivo, 1 h; method in brief: as §2
[15] = system: Rattus norvegicus; test: Biodistribution of radioligand [125I]FIDA1 in lung of rat after 120 minutes after an intravenous injection is given (average of 3 rats); assay type: ADME, organism-based; settings: in vivo, 2 h; method in brief: as §2
[16] = system: Rattus norvegicus; test: Biodistribution of radioligand [125I]-FIDA1 in liver of rat after 2 minutes after an intravenous injection is given (average of 3 rats); assay type: ADME, organism-based; settings: in vivo; method in brief: as §2
[17] = system: Rattus norvegicus; test: Biodistribution of radioligand [125I]FIDA1 in heart of rat after 60 minutes after an intravenous injection is given (average of 3 rats); assay type: ADME, organism-based; settings: in vivo, 1 h; method in brief: as §2
[18] = system: Rattus norvegicus; test: Biodistribution of radioligand [125I]FIDA1 in kidney of rat after 30 minutes after an intravenous injection is given (average of 3 rats); assay type: ADME, organism-based; settings: in vivo, 0.5 h; method in brief: as §2
[19] = system: Rattus norvegicus; test: Biodistribution of radioligand [125I]-FIDA1 in kidney of rat after 2 minutes after an intravenous injection is given (average of 3 rats); assay type: ADME, organism-based; settings: in vivo; method in brief: as §2
[20] = system: Rattus norvegicus; test: Uptake of radioligand [125I]FIDA1 by striatum in rat after 2 minutes after an intravenous injection is given (average of 3 rats); assay type: ADME, organism-based; settings: in vivo; method in brief: as §1
[21] = system: Rattus norvegicus; test: Biodistribution of radioligand [125I]FIDA1 in brain of rat after 2 minutes after an intravenous injection is given (average of 3 rats); assay type: ADME, organism-based; settings: in vivo; method in brief: as §2
[22] = system: Rattus norvegicus; test: Uptake of radioligand [125I]FIDA1 by striatum in rat after 60 minutes after an intravenous injection is given (average of 3 rats); assay type: ADME, organism-based; settings: in vivo, 1 h; method in brief: as §1
[23] = system: Rattus norvegicus; test: Biodistribution of radioligand [125I]FIDA1 in skin of rat after 60 minutes after an intravenous injection is given (average of 3 rats); assay type: ADME, organism-based, Zone of skin; settings: in vivo, 1 h; method in brief: as §2
[24] = organism: Rattus norvegicus; test: Dissociation constant was determined; assay type: ADME, organism-based
Method in brief: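 Rat striatal membrane homogenate (40–60 μg protein) incubated with 125I-labeled ligand ± competitors in 0.2 mL assay buffer, 15 min at 37 °C with stirring. Filtered on protamine-pretreated (0.2%) GF/B filters, washed with cold 50 mM Tris-HCl pH 7.4, gamma-counted. Nonspecific binding defined with 10 μM (+)-butaclamol. Scatchard and competition data fitted by iterative nonlinear least squares.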

[25] = system: Rattus norvegicus; test: Biodistribution of radioligand [125I]FIDA1 in thyroid of rat after 60 minutes after an intravenous injection is given (average of 3 rats); assay type: ADME, organism-based, Thyroid gland; settings: in vivo, 1 h; method in brief: as §2
[26] = system: Rattus norvegicus; test: Biodistribution of radioligand [125I]FIDA1 in skin of rat after 2 minutes after an intravenous injection is given (average of 3 rats); assay type: ADME, organism-based, Zone of skin; settings: in vivo; method in brief: as §2
[27] = system: Rattus norvegicus; test: Biodistribution of radioligand [125I]FIDA1 in brain of rat after 120 minutes after an intravenous injection is given (average of 3 rats); assay type: ADME, organism-based; settings: in vivo, 2 h; method in brief: as §2
[28] = system: Rattus norvegicus; test: Biodistribution of radioligand [125I]FIDA1 in lung of rat after 2 minutes after an intravenous injection is given (average of 3 rats); assay type: ADME, organism-based; settings: in vivo; method in brief: as §2
[29] = system: Rattus norvegicus; test: Biodistribution of radioligand [125I]-FIDA1 in heart of rat after 120 minutes after an intravenous injection is given (average of 3 rats); assay type: ADME, organism-based; settings: in vivo, 2 h; method in brief: as §2
[30] = system: Rattus norvegicus; test: Biodistribution of radioligand [125I]FIDA1 in kidney of rat after 120 minutes after an intravenous injection is given (average of 3 rats); assay type: ADME, organism-based; settings: in vivo, 2 h; method in brief: as §2
[31] = system: Rattus norvegicus; test: Biodistribution of radioligand [125I]FIDA1 in skin of rat after 120 minutes after an intravenous injection is given (average of 3 rats); assay type: ADME, organism-based, Zone of skin; settings: in vivo, 2 h; method in brief: as §2
[32] = system: Rattus norvegicus; test: Uptake of radioligand [125I]FIDA1 by cerebellum in rat after 120 minutes after an intravenous injection is given (average of 3 rats); assay type: ADME, organism-based; settings: in vivo, 2 h; method in brief: as §1
[33] = system: Rattus norvegicus; test: Uptake of radioligand [125I]-FIDA1 by cortex in rat after 120 minutes after an intravenous injection is given (average of 3 rats); assay type: ADME, organism-based; settings: in vivo, 2 h; method in brief: as §1
[34] = system: Rattus norvegicus; test: Biodistribution of radioligand [125I]FIDA1 in heart of rat after 2 minutes after an intravenous injection is given (average of 3 rats); assay type: ADME, organism-based; settings: in vivo; method in brief: as §2
[35] = system: Rattus norvegicus; test: Uptake of radioligand [125I]FIDA1 by cerebellum in rat after 60 minutes after an intravenous injection is given (average of 3 rats); assay type: ADME, organism-based; settings: in vivo, 1 h; method in brief: as §1
[36] = system: Rattus norvegicus; test: Biodistribution of radioligand [125I]FIDA1 in liver of rat after 60 minutes after an intravenous injection is given (average of 3 rats); assay type: ADME, organism-based; settings: in vivo, 1 h; method in brief: as §2
[37] = system: Rattus norvegicus; test: Biodistribution of radioligand [125I]FIDA1 in spleen of rat after 2 minutes after an intravenous injection is given (average of 3 rats); assay type: ADME, organism-based; settings: in vivo; method in brief: as §2

Row | Dose/g [1] [%] | Dose/organ [2] [%] | Dose/g [3] [%] | Dose/organ [4] [%] | Dose/organ [5] [%] | Dose/organ [6] [%] | Dose/organ [7] [%] | Dose/organ [8] [%] | Dose/organ [9] [%] | Dose/g [10] [%] | Dose/organ [11] [%] | Dose/organ [12] [%] | Dose/organ [13] [%] | Dose/organ [14] [%] | Dose/organ [15] [%] | Dose/organ [16] [%] | Dose/organ [17] [%] | Dose/organ [18] [%] | Dose/organ [19] [%] | Dose/g [20] [%] | SMILES | further results
1 | 0.23 | 11.14 | 0.63 | 0.87 | 0.32 | 1.38 | 4.21 | 0.05 | 0.07 | 0.04 | 5.71 | 0.03 | 0.1 | 0.14 | 0.15 | 19.41 | 0.06 | 2.96 | 6.77 | 0.59 | COc1cc(I)cc(C(=O)NC[C@@H]2CCCN2Cc2ccc(F)cc2)c1OC | Dose/organ [21]: 0.98%; Dose/g [22]: 0.37%; Dose/organ [23]: 8.56%; pKd [24]: 10.70; Dose/organ [25]: 0.03%; Dose/organ [26]: 6.08%; Dose/organ [27]: 0.05%; Dose/organ [28]: 7.82%; Dose/organ [29]: 0.03%; Dose/organ [30]: 0.42%; Dose/organ [31]: 5.75%; Dose/g [32]: 0.01%; Dose/g [33]: 0.01%; Dose/organ [34]: 1.38%; Dose/g [35]: 0.03%; Dose/organ [36]: 10.44%; Dose/organ [37]: 1.19%
2 | 0.095 | 11.83 | 0.25 | 1.91 | 0.14 | 0.39 | 1.96 | 0.01 | 0.07 | 0.013 | 2.24 | 0.03 | 0.05 | 0.05 | 0.04 | 20.46 | 0.03 | 1.42 | 6.18 | 0.3 | CCN1CCC[C@H]1CNC(=O)c1cc(I)cc(OC)c1OCCF | Dose/organ [21]: 0.41%; Dose/g [22]: 0.175%; Dose/organ [23]: 1.76%; pKd [24]: 9.89; Dose/organ [25]: 0.04%; Dose/organ [26]: 8.19%; Dose/organ [27]: 0.02%; Dose/organ [28]: 6.53%; Dose/organ [29]: 0.01%; Dose/organ [30]: 0.11%; Dose/organ [31]: 0.75%; Dose/g [32]: 0.0016%; Dose/g [33]: 0.0014%; Dose/organ [34]: 0.81%; Dose/g [35]: 0.006%; Dose/organ [36]: 7.08%; Dose/organ [37]: 0.7%
